Measured values: ChEMBL document CHEMBL4665627 (Eur J Med Chem, 2019)
Values after ≈ are worked out from the molar mass of the structure shown. Active and inactive are the calls of the source. The rule behind the calls is not given here.

How the values were obtained:
Candida parapsilosis = assay: Antifungal activity against Candida parapsilosis ATCC 22019 assessed as inhibition of fungal growth after 24 hrs by CLSI protocol based two fold serial dilution method; type: functional; settings: Lodderomyces parapsilosis
How it was run: (§1)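 Two-fold serial broth dilution in 96-well plates following CLSI; MIC (mM) taken as the lowest concentration giving complete growth inhibition; MIC values from three independent experiments.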

Enterococcus faecalis = assay: Antibacterial activity against Enterococcus faecalis assessed as inhibition of bacterial growth after 24 hrs by CLSI protocol based two fold serial dilution method; type: functional; how it was run: as §1
Aspergillus fumigatus = assay: Antifungal activity against Aspergillus fumigatus assessed as inhibition of fungal growth after 24 hrs by CLSI protocol based two fold serial dilution method; type: functional; how it was run: as §1
Escherichia coli [1] = assay: Antibacterial activity against Escherichia coli ATCC 25922 assessed as inhibition of bacterial growth after 24 hrs by CLSI protocol based two fold serial dilution method; type: functional; how it was run: as §1
Staphylococcus aureus [2] = assay: Antibacterial activity against methicillin-resistant Staphylococcus aureus N315 assessed as inhibition of bacterial growth after 24 hrs by CLSI protocol based two fold serial dilution method; type: functional
Saccharomyces cerevisiae = assay: Inhibition of Saccharomyces cerevisiae CGMCC 2.145 chitin synthase at 300 ug/ml using GlcNAc and UDP-GlcNAc as substrate incubated for 60 mins by microplate reader analysis relative to control; settings: dose 300.0 µg/ml
How it was run: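 Chitin synthase inhibition ratio measured at 300 µg/mL test compound, relative to untreated control.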

[3] = Inhibition of Saccharomyces cerevisiae CGMCC 2.145 chitin synthase using GlcNAc and UDP-GlcNAc as substrate incubated for 60 mins by microplate reader analysis
How it was run: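 Chitin synthase IC50 determined from concentration–inhibition curves.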

Pseudomonas aeruginosa [4] = assay: Antibacterial activity against Pseudomonas aeruginosa ATCC 27853 assessed as inhibition of bacterial growth after 24 hrs by CLSI protocol based two fold serial dilution method; type: functional; how it was run: as §1
Pseudomonas aeruginosa [5] = assay: Antibacterial activity against Pseudomonas aeruginosa assessed as inhibition of bacterial growth after 24 hrs by CLSI protocol based two fold serial dilution method; type: functional; how it was run: as §1
Staphylococcus aureus [6] = assay: Antibacterial activity against Staphylococcus aureus ATCC 25923 assessed as inhibition of bacterial growth after 24 hrs by CLSI protocol based two fold serial dilution method; type: functional; how it was run: as §1
Klebsiella pneumoniae [7] = assay: Antibacterial activity against Klebsiella pneumoniae assessed as inhibition of bacterial growth after 24 hrs by CLSI protocol based two fold serial dilution method; type: functional; how it was run: as §1
Staphylococcus aureus [8] = assay: Antibacterial activity against Staphylococcus aureus ATCC 29213 assessed as inhibition of bacterial growth after 24 hrs by CLSI protocol based two fold serial dilution method; type: functional
Staphylococcus aureus [9] = assay: Antibacterial activity against Staphylococcus aureus assessed as inhibition of bacterial growth after 24 hrs by CLSI protocol based two fold serial dilution method; type: functional; how it was run: as §1
Candida albicans [10] = assay: Antifungal activity against Candida albicans assessed as inhibition of fungal growth after 24 hrs by CLSI protocol based two fold serial dilution method; type: functional; how it was run: as §1
Acinetobacter baumannii = assay: Antibacterial activity against Acinetobacter baumannii assessed as inhibition of bacterial growth after 24 hrs by CLSI protocol based two fold serial dilution method; type: functional; how it was run: as §1
Candida albicans [11] = assay: Antifungal activity against Candida albicans ATCC 90023 assessed as inhibition of fungal growth after 24 hrs by CLSI protocol based two fold serial dilution method; type: functional; how it was run: as §1
Escherichia coli [12] = assay: Antibacterial activity against Escherichia coli assessed as inhibition of bacterial growth after 24 hrs by CLSI protocol based two fold serial dilution method; type: functional; how it was run: as §1
Candida tropicalis = assay: Antifungal activity against Candida tropicalis assessed as inhibition of fungal growth after 24 hrs by CLSI protocol based two fold serial dilution method; type: functional; how it was run: as §1
Klebsiella pneumoniae [13] = assay: Antibacterial activity against Klebsiella pneumoniae measured every 24 hrs after several passages by serial dilution method; type: functional, organism-based

Structure (SMILES) | MIC (Candida parapsilosis) [µM] | MIC (Enterococcus faecalis) [µM] | MIC (Aspergillus fumigatus) [µM] | MIC (Escherichia coli [1]) [µM] | MIC (Staphylococcus aureus [2]) [µM] | inhibition (Saccharomyces cerevisiae) [%] | IC50 [3] [µM] | MIC (Pseudomonas aeruginosa [4]) [µM] | MIC (Pseudomonas aeruginosa [5]) [µM] | MIC (Staphylococcus aureus [6]) [µM] | MIC (Klebsiella pneumoniae [7]) [µM] | MIC (Staphylococcus aureus [8]) [µM] | MIC (Staphylococcus aureus [9]) [µM] | MIC (Candida albicans [10]) [µM] | MIC (Acinetobacter baumannii) [µM] | MIC (Candida albicans [11]) [µM] | MIC (Escherichia coli [12]) [µM] | MIC (Candida tropicalis) [µM] | Activity (Klebsiella pneumoniae [13])
CCn1cc(-c2csc(N)n2)c(=O)c2cc(F)c(N3CCN(Cc4ccc(Cl)cc4)CC3)cc21 | 16 (≈ 7.97 µg/mL) | 16 (≈ 7.97 µg/mL) | 515 (≈ 256 µg/mL) | 32 (≈ 15.9 µg/mL) | 16 (≈ 7.97 µg/mL) | 56.2 | 320 | 32 (≈ 15.9 µg/mL) | 257 (≈ 128 µg/mL) | 16 (≈ 7.97 µg/mL) | 129 (≈ 64.2 µg/mL) | 64 (≈ 31.9 µg/mL) | 64 (≈ 31.9 µg/mL) | 32 (≈ 15.9 µg/mL) | 32 (≈ 15.9 µg/mL) | 64 (≈ 31.9 µg/mL) | 32 (≈ 15.9 µg/mL) | 32 (≈ 15.9 µg/mL) | –
CCn1cc(-c2csc(N)n2)c(=O)c2cc(F)c(N3CCN(CCO)CC3)cc21 | 77 (≈ 32.1 µg/mL) | 38 (≈ 15.9 µg/mL) | 153 (≈ 63.9 µg/mL) | 153 (≈ 63.9 µg/mL) | 153 (≈ 63.9 µg/mL) | 48.3 | – | 38 (≈ 15.9 µg/mL) | 77 (≈ 32.1 µg/mL) | 77 (≈ 32.1 µg/mL) | 19 (≈ 7.93 µg/mL) | 153 (≈ 63.9 µg/mL) | 153 (≈ 63.9 µg/mL) | 153 (≈ 63.9 µg/mL) | 153 (≈ 63.9 µg/mL) | 153 (≈ 63.9 µg/mL) | 153 (≈ 63.9 µg/mL) | 153 (≈ 63.9 µg/mL) | –
CCn1cc(C(=O)O)c(=O)c2cc(F)c(N3CCNCC3)cc21 [NORFLOXACIN] | – | 13 (≈ 4.15 µg/mL) | – | 25 (≈ 7.98 µg/mL) | 25 (≈ 7.98 µg/mL) | – | – | 2 (≈ 0.639 µg/mL) | 6 (≈ 1.92 µg/mL) | 3 (≈ 0.958 µg/mL) | 13 (≈ 4.15 µg/mL) | 6 (≈ 1.92 µg/mL) | 2 (≈ 0.639 µg/mL) | – | 25 (≈ 7.98 µg/mL) | – | 50 (≈ 16 µg/mL) | – | inactive
CCn1cc(-c2csc(N)n2)c(=O)c2cc(F)c(N3CCN(C(C)=O)CC3)cc21 | 39 (≈ 16.2 µg/mL) | 39 (≈ 16.2 µg/mL) | 19 (≈ 7.89 µg/mL) | 39 (≈ 16.2 µg/mL) | 77 (≈ 32 µg/mL) | 71.1 | – | 10 (≈ 4.15 µg/mL) | 39 (≈ 16.2 µg/mL) | 39 (≈ 16.2 µg/mL) | 39 (≈ 16.2 µg/mL) | 19 (≈ 7.89 µg/mL) | 77 (≈ 32 µg/mL) | 19 (≈ 7.89 µg/mL) | 39 (≈ 16.2 µg/mL) | 19 (≈ 7.89 µg/mL) | 77 (≈ 32 µg/mL) | 77 (≈ 32 µg/mL) | –
CCCCN1CCN(c2cc3c(cc2F)c(=O)c(-c2csc(N)n2)cn3CC)CC1 | 19 (≈ 8.16 µg/mL) | 75 (≈ 32.2 µg/mL) | 9 (≈ 3.87 µg/mL) | 37 (≈ 15.9 µg/mL) | 149 (≈ 64 µg/mL) | 41.4 | – | 75 (≈ 32.2 µg/mL) | 298 (≈ 128 µg/mL) | 9 (≈ 3.87 µg/mL) | 5 (≈ 2.15 µg/mL) | 19 (≈ 8.16 µg/mL) | 75 (≈ 32.2 µg/mL) | 149 (≈ 64 µg/mL) | 19 (≈ 8.16 µg/mL) | 149 (≈ 64 µg/mL) | 149 (≈ 64 µg/mL) | 9 (≈ 3.87 µg/mL) | –
CCN(CC)C(=O)CN1CCN(c2cc3c(cc2F)c(=O)c(-c2csc(N)n2)cn3CC)CC1 | 132 (≈ 64.2 µg/mL) | 132 (≈ 64.2 µg/mL) | 66 (≈ 32.1 µg/mL) | 66 (≈ 32.1 µg/mL) | 66 (≈ 32.1 µg/mL) | 49.1 | – | 132 (≈ 64.2 µg/mL) | 132 (≈ 64.2 µg/mL) | 16 (≈ 7.79 µg/mL) | 263 (≈ 128 µg/mL) | 66 (≈ 32.1 µg/mL) | 137 (≈ 66.7 µg/mL) | 66 (≈ 32.1 µg/mL) | 16 (≈ 7.79 µg/mL) | 66 (≈ 32.1 µg/mL) | 66 (≈ 32.1 µg/mL) | 132 (≈ 64.2 µg/mL) | –
NC(=O)OC[C@H](O)[C@@H](O)[C@H](N)C(=O)N[C@H](C(=O)O)[C@H]1O[C@@H](n2cc(CO)c(=O)[nH]c2=O)[C@H](O)[C@@H]1O [POLYOXIN B] | – | – | – | – | – | 81 | 120 | – | – | – | – | – | – | – | – | – | – | – | –
